Reference: ChEMBL document CHEMBL1255355, “Characterization of a naturally occurring class D beta-lactamase from Achromobacter xylosoxidans” (Antimicrob Agents Chemother, 2008)
pKi: −log10 of the molar value. Converted amounts (≈) assume the structure as drawn. The source made the active and inactive calls. The calls are words filed in the database; no cut-off is given here.

Key:
[1] = test system: Achromobacter xylosoxidans; assay: Antibacterial activity against Achromobacter xylosoxidans CIP69598 by agar dilution method; assay type: functional
Method in brief: (§1)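 MICs of β-lactams measured by agar dilution, with interpretation per CLSI guidelines. Combination tests used clavulanic acid or tazobactam at a fixed 4 μg/ml. Reference strain CIP69598 and clinical isolates MER, TB1, LOL and DUC, identified by API 32-GN. Cultures routinely grown in TS broth at 37°C.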

[2] = test system: Achromobacter xylosoxidans; assay: Antibacterial activity against Achromobacter xylosoxidans MER by agar dilution method; assay type: functional; method in brief: as §1
[3] = test system: Achromobacter xylosoxidans; assay: Antibacterial activity against Achromobacter xylosoxidans LOL by agar dilution method; assay type: functional; method in brief: as §1
[4] = test system: Achromobacter xylosoxidans; assay: Antibacterial activity against Achromobacter xylosoxidans DUC by agar dilution method; assay type: functional; method in brief: as §1
[5] = test system: Achromobacter xylosoxidans; assay: Antibacterial activity against Achromobacter xylosoxidans TB1 by agar dilution method; assay type: functional; method in brief: as §1
Escherichia coli [6] = assay: microbe, parasite or virus in culture; assay type: functional; conditions: TOP10
Escherichia coli [7] = assay: Antibacterial activity against Escherichia coli TOP10 by agar dilution method; assay type: functional
Method in brief: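 MIC determined by agar dilution; results interpreted per CLSI guidelines. E. coli TOP10 serves as the cloning host. Bacteria were routinely grown in Trypticase soy broth at 37°C.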

[8] = test system: Achromobacter xylosoxidans; assay: Activity of Achromobacter xylosoxidans CIP69598 beta-lactamase OXA-114a expressed in Escherichia coli TOP10 assessed as compound hydrolysis
Method in brief: (§2)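 OXA-114a purified from E. coli TOP10(p6S3) grown overnight in TS broth with kanamycin 30 μg/ml and ampicillin 50 μg/ml, by sonication, spermine, Q-Sepharose (pH 8.8) and S-Sepharose (pH 6.5) steps. Initial hydrolysis rates read by UV spectrophotometry at 30°C in 100 mM Tris-H2SO4-300 mM K2SO4 pH 7.0 with 10 mM NaHCO3. kcat and Km are means of three independent experiments.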

[9] = test system: Achromobacter xylosoxidans; assay: Ratio of Kcat to Km for Achromobacter xylosoxidans CIP69598 beta-lactamase OXA-114a expressed in Escherichia coli TOP10; parameters: unit not given here; method in brief: as §2
[10] = test system: Achromobacter xylosoxidans; assay: Induction of Achromobacter xylosoxidans CIP69598 beta-lactamase OXA-114a expressed in Escherichia coli TOP10 assessed as imipenem hydrolysis
Method in brief: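 Hydrolysis measured with 100 μM benzylpenicillin or imipenem as substrate. One unit hydrolyzes 1 μmol substrate/min. Protein measured against a bovine albumin standard.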

[11] = Inhibition of Achromobacter xylosoxidans CIP69598 beta-lactamase OXA-114a expressed in Escherichia coli TOP10 assessed as reduction of benzyl-penicillin hydrolysis
Method in brief: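 Ki obtained by competition with benzylpenicillin as reporter substrate. Purified enzyme, 30°C, 100 mM Tris-H2SO4-300 mM K2SO4 pH 7.0 with 10 mM NaHCO3. Initial rates read by UV spectrophotometry. Means of three independent experiments.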

[12] = test system: Achromobacter xylosoxidans; assay: Antibacterial activity against Achromobacter xylosoxidans CIP69598 in presence of 4 ug/ml Tazobactam by agar dilution method; assay type: functional; method in brief: as §1
[13] = test system: Achromobacter xylosoxidans; assay: Antibacterial activity against Achromobacter xylosoxidans MER in presence of 4 ug/ml Tazobactam by agar dilution method; assay type: functional; method in brief: as §1
[14] = test system: Achromobacter xylosoxidans; assay: Antibacterial activity against Achromobacter xylosoxidans LOL in presence of 4 ug/ml Tazobactam by agar dilution method; assay type: functional; method in brief: as §1
[15] = test system: Achromobacter xylosoxidans; assay: Antibacterial activity against Achromobacter xylosoxidans DUC in presence of 4 ug/ml Tazobactam by agar dilution method; assay type: functional; method in brief: as §1
[16] = test system: Achromobacter xylosoxidans; assay: Antibacterial activity against Achromobacter xylosoxidans TB1 in presence of 4 ug/ml Tazobactam by agar dilution method; assay type: functional; method in brief: as §1
Escherichia coli [17] = assay: Antibacterial activity against Escherichia coli TOP10 harboring recombinant p6S3 expressing beta lactamase OXA-114a in presence of 4 ug/ml Tazobactam by agar dilution method; assay type: functional
Method in brief: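 MICs by agar dilution, with tazobactam held at a fixed 4 μg/ml and results read against CLSI guidelines. Strain is E. coli TOP10 carrying p6S3, a kanamycin-resistant pBK-CMV vector holding a partial Sau3AI fragment of A. xylosoxidans CIP69598 genomic DNA. It was selected on ticarcillin 50 mg/liter plus kanamycin 30 mg/liter. Cultures were routinely grown in TS broth at 37°C.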

Escherichia coli [18] = assay: Antibacterial activity against Escherichia coli TOP10 in presence of 4 ug/ml Tazobactam by agar dilution method; assay type: functional
Method in brief: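 Plasmid-free E. coli TOP10 cloning host, tested by agar dilution MIC with tazobactam at a fixed 4 μg/ml and interpreted per CLSI guidelines. Cultures were routinely grown in Trypticase soy broth at 37°C.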

[19] = test system: Achromobacter xylosoxidans; assay: Antibacterial activity against Achromobacter xylosoxidans CIP69598 in presence of 4 ug/ml clavulanic acid by agar dilution method; assay type: functional; method in brief: as §1
[20] = test system: Achromobacter xylosoxidans; assay: Antibacterial activity against Achromobacter xylosoxidans MER in presence of 4 ug/ml clavulanic acid by agar dilution method; assay type: functional; method in brief: as §1
[21] = test system: Achromobacter xylosoxidans; assay: Antibacterial activity against Achromobacter xylosoxidans LOL in presence of 4 ug/ml clavulanic acid by agar dilution method; assay type: functional; method in brief: as §1
[22] = test system: Achromobacter xylosoxidans; assay: Antibacterial activity against Achromobacter xylosoxidans DUC in presence of 4 ug/ml clavulanic acid by agar dilution method; assay type: functional; method in brief: as §1
[23] = test system: Achromobacter xylosoxidans; assay: Antibacterial activity against Achromobacter xylosoxidans TB1 in presence of 4 ug/ml clavulanic acid by agar dilution method; assay type: functional; method in brief: as §1
Escherichia coli [24] = assay: Antibacterial activity against Escherichia coli TOP10 harboring recombinant p6S3 expressing beta lactamase OXA-114a in presence of 4 ug/ml clavulanic acid by agar dilution method; assay type: functional
Method in brief: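 Agar dilution MIC with clavulanic acid held at a fixed 4 μg/ml; interpreted per CLSI guidelines. Host E. coli TOP10 was electroporated with p6S3, a kanamycin-resistant pBK-CMV vector carrying a Sau3AI partial-digest fragment of A. xylosoxidans CIP69598 genomic DNA. Routine growth was in Trypticase soy broth at 37°C.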

Escherichia coli [25] = assay: Antibacterial activity against Escherichia coli TOP10 in presence of 4 ug/ml clavulanic acid by agar dilution method; assay type: functional
Method in brief: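 Agar dilution MICs of β-lactams, with clavulanic acid held at a fixed 4 μg/ml alongside each β-lactam. Results were interpreted against CLSI guidelines. Strains were routinely grown in Trypticase soy broth at 37°C. The E. coli TOP10 host was tested, including TOP10 carrying a pBK-CMV clone of the chromosomal A. xylosoxidans CIP69598 class D β-lactamase gene.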

Compound	MIC [1]	MIC [2]	MIC [3]	MIC [4]	MIC [5]	MIC (Escherichia coli [6])	MIC (Escherichia coli [7])	kcat [8]	further results
CO/N=C(\C(=O)N[C@@H]1C(=O)N2C(C(=O)O)=C(COC(N)=O)CS[C@H]12)c1ccco1 [CEFUROXIME]	> 64 mg/L	> 64 mg/L	> 64 mg/L	> 64 mg/L	> 64 mg/L	4 mg/L (≈ 9.43 µM)	2 mg/L (≈ 4.71 µM)	–	–
CC1(C)S[C@@H]2[C@H](NC(=O)Cc3ccccc3)C(=O)N2[C@H]1C(=O)O	–	–	–	–	–	–	–	0.1 s⁻¹	Km [8]: 10 µM; Ratio [9]: 10
CO/N=C(\C(=O)N[C@@H]1C(=O)N2C(C(=O)[O-])=C(C[N+]3(C)CCCC3)CS[C@H]12)c1csc(N)n1	64 mg/L (≈ 133 µM)	> 64 mg/L	> 64 mg/L	> 64 mg/L	> 64 mg/L	0.12 mg/L (≈ 0.25 µM)	–	–	–
CO[C@@]1(NC(=O)Cc2cccs2)C(=O)N2C(C(=O)O)=C(COC(N)=O)CS[C@@H]21 [CEFOXITIN]	> 64 mg/L	> 64 mg/L	> 64 mg/L	> 64 mg/L	> 64 mg/L	4 mg/L (≈ 9.36 µM)	4 mg/L (≈ 9.36 µM)	< 0.01 s⁻¹	Activity [10]: inactive
CCN1CCN(C(=O)N[C@@H](C(=O)N[C@@H]2C(=O)N3[C@@H]2SC(C)(C)[C@@H]3C(=O)O)c2ccccc2)C(=O)C1=O [PIPERACILLIN]	1 mg/L (≈ 1.93 µM)	1 mg/L (≈ 1.93 µM)	4 mg/L (≈ 7.73 µM)	1 mg/L (≈ 1.93 µM)	2 mg/L (≈ 3.86 µM)	4 mg/L (≈ 7.73 µM)	1 mg/L (≈ 1.93 µM)	0.5 s⁻¹	pKi [11]: 6.00; Ratio [9]: 100; MIC [12]: 0.5 mg/L; MIC [13]: 0.5 mg/L; MIC [14]: 4 mg/L; MIC [15]: 0.5 mg/L; MIC [16]: 1 mg/L; MIC (Escherichia coli [17]): 4 mg/L; MIC (Escherichia coli [18]): 1 mg/L
C[C@H]1[C@H](NC(=O)/C(=N\OC(C)(C)C(=O)O)c2csc(N)n2)C(=O)N1S(=O)(=O)O [AZTREONAM]	> 64 mg/L	> 64 mg/L	> 64 mg/L	> 64 mg/L	> 64 mg/L	–	–	–	–
CC(C)(O/N=C(\C(=O)N[C@@H]1C(=O)N2C(C(=O)[O-])=C(C[n+]3ccccc3)CS[C@H]12)c1csc(N)n1)C(=O)O [CEFTAZIDIME]	4 mg/L (≈ 7.32 µM)	16 mg/L (≈ 29.3 µM)	4 mg/L (≈ 7.32 µM)	8 mg/L (≈ 14.6 µM)	4 mg/L (≈ 7.32 µM)	0.06 mg/L (≈ 0.11 µM)	0.06 mg/L (≈ 0.11 µM)	< 0.01 s⁻¹	–
CC(=O)OCC1=C(C(=O)O)N2C(=O)[C@@H](NC(=O)Cc3cccs3)[C@H]2SC1 [CEPHALOTHIN]	> 64 mg/L	32 mg/L (≈ 80.7 µM)	> 64 mg/L	32 mg/L (≈ 80.7 µM)	32 mg/L (≈ 80.7 µM)	8 mg/L (≈ 20.2 µM)	2 mg/L (≈ 5.04 µM)	0.5 s⁻¹	Km [8]: 15 µM; Ratio [9]: 30
CC1(C)S[C@@H]2[C@H](NC(=O)[C@H](C(=O)O)c3ccsc3)C(=O)N2[C@H]1C(=O)O [TICARCILLIN]	4 mg/L (≈ 10.4 µM)	1 mg/L (≈ 2.6 µM)	> 64 mg/L	1 mg/L (≈ 2.6 µM)	1 mg/L (≈ 2.6 µM)	4 mg/L (≈ 10.4 µM)	2 mg/L (≈ 5.2 µM)	0.1 s⁻¹	Km [8]: 40 µM; Ratio [9]: 2.5; MIC [19]: 4 mg/L; MIC [20]: 1 mg/L; MIC [21]: > 64 mg/L; MIC [22]: 1 mg/L; MIC [23]: 1 mg/L; MIC (Escherichia coli [24]): 4 mg/L; MIC (Escherichia coli [25]): 2 mg/L
Cc1onc(-c2ccccc2)c1C(=O)N[C@@H]1C(=O)N2[C@@H]1SC(C)(C)[C@@H]2C(=O)O	–	–	–	–	–	–	–	< 0.01 s⁻¹	–
CC1(C)S[C@@H]2[C@H](NC(=O)[C@H](N)c3ccc(O)cc3)C(=O)N2[C@H]1C(=O)O [AMOXICILLIN]	16 mg/L (≈ 43.8 µM)	2 mg/L (≈ 5.47 µM)	> 64 mg/L	1 mg/L (≈ 2.74 µM)	8 mg/L (≈ 21.9 µM)	16 mg/L (≈ 43.8 µM)	2 mg/L (≈ 5.47 µM)	–	MIC [19]: 4 mg/L; MIC [20]: 1 mg/L; MIC [21]: 8 mg/L; MIC [22]: 1 mg/L; MIC [23]: 8 mg/L; MIC (Escherichia coli [24]): 16 mg/L; MIC (Escherichia coli [25]): 2 mg/L
CO[C@@]1(NC(=O)C(C(=O)O)c2ccc(O)cc2)C(=O)N2C(C(=O)O)=C(CSc3nnnn3C)CO[C@@H]21 (stereo not given in full) [MOXALACTAM]	2 mg/L (≈ 3.84 µM)	2 mg/L (≈ 3.84 µM)	1 mg/L (≈ 1.92 µM)	2 mg/L (≈ 3.84 µM)	2 mg/L (≈ 3.84 µM)	1 mg/L (≈ 1.92 µM)	1 mg/L (≈ 1.92 µM)	–	–
C[C@@H](O)[C@H]1C(=O)N2C(C(=O)O)=C(SCCNC=N)C[C@H]12 [IMIPENEM ANHYDROUS]	4 mg/L (≈ 13.4 µM)	1 mg/L (≈ 3.34 µM)	4 mg/L (≈ 13.4 µM)	1 mg/L (≈ 3.34 µM)	1 mg/L (≈ 3.34 µM)	–	–	> 0.1 s⁻¹	Km [8]: > 2000 µM; Activity [10]: inactive
CO/N=C(\C(=O)N[C@@H]1C(=O)N2C(C(=O)O)=C(COC(C)=O)CS[C@H]12)c1csc(N)n1 [CEFOTAXIME]	> 64 mg/L	> 64 mg/L	> 64 mg/L	> 64 mg/L	> 64 mg/L	0.25 mg/L (≈ 0.549 µM)	0.12 mg/L (≈ 0.263 µM)	< 0.01 s⁻¹	–
